Reference: ChEMBL document CHEMBL5038571, “Design and Synthesis of EZH2-Based PROTACs to Degrade the PRC2 Complex for Targeting the Noncatalytic Activity of EZH2” (J Med Chem, 2021)
Calls of active or inactive are those of the source. The calls are words filed in the database; no cut-off is given here.

Experiments:
[1] = molecular target: T1, Protein cereblon/Histone-lysine N-methyltransferase EZH2 (Homo sapiens) (UniProt Q15910+Q96SW2); assay: PROTAC activity at CRBN E3 ligase/EZH2 in PRC2 complex in human WSUDLCL2 cells assessed as induction of EED degradation at 1 uM incubated for 48 hrs by Western blot analysis relative to control; type: cell-based
T1 sequence (Q15910 whole entry, looked up): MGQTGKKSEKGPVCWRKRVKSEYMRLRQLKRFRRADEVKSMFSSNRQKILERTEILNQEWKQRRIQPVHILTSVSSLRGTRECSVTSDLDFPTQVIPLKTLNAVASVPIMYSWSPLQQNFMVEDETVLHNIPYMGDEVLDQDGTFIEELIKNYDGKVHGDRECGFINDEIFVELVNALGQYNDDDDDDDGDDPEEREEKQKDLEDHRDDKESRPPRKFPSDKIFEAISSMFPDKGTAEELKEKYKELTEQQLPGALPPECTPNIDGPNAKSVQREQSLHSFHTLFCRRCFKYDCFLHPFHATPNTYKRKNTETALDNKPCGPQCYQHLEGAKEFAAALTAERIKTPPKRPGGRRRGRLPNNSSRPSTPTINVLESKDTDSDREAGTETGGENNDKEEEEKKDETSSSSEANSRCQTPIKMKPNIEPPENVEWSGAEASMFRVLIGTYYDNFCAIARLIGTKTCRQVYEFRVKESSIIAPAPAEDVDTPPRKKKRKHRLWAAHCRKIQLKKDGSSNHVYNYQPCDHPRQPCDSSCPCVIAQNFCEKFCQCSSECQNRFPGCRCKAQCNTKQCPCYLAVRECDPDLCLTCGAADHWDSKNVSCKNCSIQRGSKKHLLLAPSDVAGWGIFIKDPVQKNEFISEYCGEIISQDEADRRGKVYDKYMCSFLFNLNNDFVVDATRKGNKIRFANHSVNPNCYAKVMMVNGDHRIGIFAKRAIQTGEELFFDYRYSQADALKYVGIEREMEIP
T1 sequence (Q96SW2 whole entry, looked up): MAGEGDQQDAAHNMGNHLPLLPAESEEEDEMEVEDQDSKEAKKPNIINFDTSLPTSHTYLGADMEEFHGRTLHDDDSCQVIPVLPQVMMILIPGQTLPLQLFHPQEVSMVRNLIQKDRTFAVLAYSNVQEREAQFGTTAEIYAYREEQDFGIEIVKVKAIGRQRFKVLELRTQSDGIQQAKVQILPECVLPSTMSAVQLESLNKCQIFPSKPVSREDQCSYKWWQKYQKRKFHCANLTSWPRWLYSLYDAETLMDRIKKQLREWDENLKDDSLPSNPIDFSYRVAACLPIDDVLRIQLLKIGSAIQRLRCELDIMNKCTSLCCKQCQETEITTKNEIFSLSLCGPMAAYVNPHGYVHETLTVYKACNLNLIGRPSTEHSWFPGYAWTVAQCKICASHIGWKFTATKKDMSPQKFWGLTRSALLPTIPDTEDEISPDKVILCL
Method in brief: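 WSU-DLCL-2 cells exposed to 1 μM compound for 48 h, with DMSO-treated cells as control. Bands quantified by densitometry and normalized to GAPDH. Mean SD from three independent experiments, t-test versus DMSO.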

[2] = molecular target: T1, Protein cereblon/Histone-lysine N-methyltransferase EZH2 (Homo sapiens); assay: PROTAC activity at CRBN E3 ligase/EZH2 in PRC2 complex in human WSUDLCL2 cells assessed as induction of RbAp48 degradation at 10 uM incubated for 48 hrs by Western blot analysis; type: cell-based
[3] = molecular target: T1, Protein cereblon/Histone-lysine N-methyltransferase EZH2 (Homo sapiens); assay: PROTAC activity at CRBN E3 ligase/EZH2 in PRC2 complex in human WSUDLCL2 cells assessed as induction of EZH2 degradation by measuring reduction in EZH2 protein level at 1 uM measured up to 2 hrs by Western blot analysis; type: cell-based; details: time hrs <=2
WSUDLCL2 [4] = assay: Inhibition of PRC2 in human WSUDLCL2 cells assessed as suppression H3K27 trimethylation incubated for 48 hrs by Western blot analysis; type: cell-based
Method in brief: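 Lysates run on SDS-PAGE and transferred to nitrocellulose. Membranes blocked with 5% skim milk for 2 h, primary antibody applied overnight at 4 °C, then secondary antibody and chemiluminescent detection of histone H3 methylation marks.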

[5] = molecular target: T1, Protein cereblon/Histone-lysine N-methyltransferase EZH2 (Homo sapiens); assay: PROTAC activity at CRBN E3 ligase/EZH2 in PRC2 complex in human SU-DHL-6 cells assessed as reduction in H3K27me3 level at 1 uM incubated for 48 hrs by Western blot analysis; type: cell-based
Method in brief: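 Cells cultured in DMEM or RPMI 1640 with 10% FBS and 1% penicillin-streptomycin, 37 °C, 5% CO2; exposed to 1 μM compound for 48 h. Lysates run on SDS-PAGE and transferred to nitrocellulose. Blocked 2 h in 5% skim milk, primary antibody overnight at 4 °C, then secondary antibody. Chemiluminescent detection of PRC2 subunits and H3K27me3.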

[6] = molecular target: T1, Protein cereblon/Histone-lysine N-methyltransferase EZH2 (Homo sapiens); assay: PROTAC activity at CRBN E3 ligase/EZH2 in PRC2 complex in human A2780 cells assessed as induction of EZH2 degradation by measuring reduction in EZH2 protein level at 1 uM incubated for 48 hrs by Western blot analysis; type: cell-based
Method in brief: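 Cancer cell lines exposed to 1 μM compound for 48 h. Lysates immunoblotted (SDS-PAGE, nitrocellulose, 5% milk block, primary antibody overnight at 4 °C) for EZH2, SUZ12, EED, RbAp48 and H3K27me3. Bands quantified by densitometry and normalized to GAPDH.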

[7] = molecular target: T1, Protein cereblon/Histone-lysine N-methyltransferase EZH2 (Homo sapiens); assay: PROTAC activity at CRBN E3 ligase/EZH2 in PRC2 complex in human WSUDLCL2 cells assessed as downregulation of EZH2 expression at 1 uM pretreated with MG-132 for 4 hrs followed by compound addition and measured after 48 hrs by Western blot analysis; type: cell-based
Method in brief: (§1)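 WSU-DLCL-2 cells pretreated 4 h with the named inhibitor, then compound added and incubated a further 48 h. EZH2, SUZ12, EED and RbAp48 measured by western blot (nitrocellulose transfer, skim-milk block, primary antibody overnight at 4 °C, chemiluminescent detection).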

[8] = molecular target: T1, Protein cereblon/Histone-lysine N-methyltransferase EZH2 (Homo sapiens); assay: PROTAC activity at CRBN E3 ligase/EZH2 in PRC2 complex in human WSUDLCL2 cells assessed as downregulation of RbAp48 expression at 1 uM pretreated with EED226 for 4 hrs followed by compound addition and measured after 48 hrs by Western blot analysis; type: cell-based; method in brief: as §1
[9] = molecular target: T1, Protein cereblon/Histone-lysine N-methyltransferase EZH2 (Homo sapiens); assay: PROTAC activity at CRBN E3 ligase/EZH2 in PRC2 complex in human WSUDLCL2 cells assessed as increase in SUZ12 ubiquitination at 1 uM measured after 48 hrs by co-immunoprecipitation assay; type: cell-based
Method in brief: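 WSU-DLCL-2 cells treated with 1 μM compound for 48 h and lysed in RIPA buffer. Lysates incubated with antibodies overnight at 4 °C, then 3 h with Protein G agarose beads at 4 °C. Proteins eluted in IP buffer and ubiquitination of the target probed by immunoblot.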

WSUDLCL2 [10] = assay: Upregulation of ADRB2 mRNA expression in human WSUDLCL2 cells at 1 uM incubated for 48 hrs by qRT-PCR analysis; type: functional, cell-based
Method in brief: (§2)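 WSU-DLCL-2 or Pfeiffer cells treated 48 h. Trizol RNA extraction, reverse transcription, SYBR qPCR (95 °C 30 s; 40 cycles of 95 °C 6 s, 60 °C 20 s). mRNA normalized to DMSO-treated cells; mean ± SD of three independent experiments, t-test.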

WSUDLCL2 [11] = assay: Upregulation of TNFRSF21 mRNA expression in human WSUDLCL2 cells at 1 uM incubated for 48 hrs by qRT-PCR analysis; type: functional, cell-based; method in brief: as §2
A549 [12] = assay: Upregulation of CDKN2A mRNA expression in human A549 cells at 5 uM incubated for 48 hrs by qRT-PCR analysis; type: functional, cell-based
Method in brief: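 A549 cells treated 48 h. Trizol RNA extraction, reverse transcription, SYBR qPCR (95 °C 30 s; 40 cycles of 95 °C 6 s, 60 °C 20 s). mRNA normalized to DMSO-treated cells; mean ± SD of three independent experiments.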

A549 [13] = assay: Downregulation of CENPK mRNA expression in human A549 cells at 10 uM incubated for 48 hrs by qRT-PCR analysis; type: functional, cell-based
Method in brief: (§3)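 Cells treated 48 h. Total RNA extracted with Trizol, reverse-transcribed, and SYBR RT-qPCR run: 95 °C 30 s, then 40 cycles of 95 °C 6 s and 60 °C 20 s. mRNA normalized to the DMSO-treated group. Mean SD of three independent experiments, t-test versus DMSO.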

NCI-H1299 [14] = assay: Downregulation of ARL6IP mRNA expression in human NCI-H1299 cells at 10 uM incubated for 48 hrs by qRT-PCR analysis; type: functional, cell-based; method in brief: as §3
NCI-H1299 [15] = assay: Downregulation of CEP76 mRNA expression in human NCI-H1299 cells at 10 uM incubated for 48 hrs by qRT-PCR analysis; type: functional, cell-based; method in brief: as §3
Pfeiffer = assay: Antiproliferative activity against human Pfeiffer cells harboring EZH2-A677G mutant assessed as inhibition of cell growth incubated for 3 to 7 days by optical microscopic analysis (Rvb= 0.49 uM); type: functional, cell-based
NCI-H1299 [16] = assay: Antiproliferative activity against human NCI-H1299 cells harboring SWI/SNF mutant assessed as inhibition of cell growth at 10 uM treated for 9 days by optical microscopic analysis; type: functional, cell-based; details: time 9.0 day
Method in brief: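 Cells seeded at 5 × 10³ per well, grown 24 h, then exposed to compound at 10 μM for 9 days with medium refreshed. Cells were photographed and counted on days 1, 3, 5, 7 and 9. For lines 1-2, EZH2-targeting or control shRNA was induced in the cells. Mean SD of three independent experiments; t-test against control.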

[17] = molecular target: T1, Protein cereblon/Histone-lysine N-methyltransferase EZH2 (Homo sapiens); assay: PROTAC activity at CRBN E3 ligase/EZH2 in PRC2 complex in human WSUDLCL2 cells assessed as downregulation of EED expression at 1 uM pretreated with EPZ6438 for 4 hrs followed by compound addition and measured after 48 hrs by Western blot analysis; type: cell-based; method in brief: as §1

Activity [1]: 75%
Activity [2]: inactive
Activity [3]: Active
Activity [5]: Active
Activity [6]: Active
Activity [7]: inactive
Activity [8]: Active
Activity [9]: Active
Activity [17]: inactive
SMILES: CCN(c1cc(-c2ccc(CN3CCN(CCCCCCCOc4cccc5c4C(=O)N(C4CCC(=O)NC4=O)C5=O)CC3)cc2)cc(C(=O)NCc2c(C)cc(C)[nH]c2=O)c1C)C1CCOCC1 (stereo not drawn)
inhibition (WSUDLCL2 [4]): Dose-Dependent Effect
Activity (WSUDLCL2 [10]): Active
Activity (WSUDLCL2 [11]): Active
Activity (A549 [12]): Active
Activity (A549 [13]): Active
Activity (NCI-H1299 [14]): Active
Activity (NCI-H1299 [15]): Active
IC50 (Pfeiffer): 210 nM
Activity (NCI-H1299 [16]): Active
